In ChEMBL document CHEMBL1140214, “Antitumor activity of new substituted 3-(5-imidazo[2,1-b]thiazolylmethylene)-2-indolinones and 3-(5-imidazo[2,1-b]thiadiazolylmethylene)-2-indolinones: selectivity against colon tumor cells and effect on cell cycle-related events” (2008):

Assays:
[1] = Antitumor activity against human renal cancer cells after 48 hrs by SRB assay; type: functional, Cancer cell lines; details: for GI50 / LC50 (concentration killing 50% of cells) / TGI: Homo sapiens, Cancer cell lines, 48 h; for TGI: read-out: pTGI (converted)
Procedure, shortened: (§1)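 NCI 60-cell panel two-stage screen: a single-dose pass at 10^-5 M, then five-dose testing for active compounds. Compounds were dissolved in DMSO and tested at five 10-fold dilutions, the highest 10^-4 M (10^-3 M in some cases). Results are given as the negative log molar concentration at three end points: pGI50, pTGI (total growth inhibition) and pLC50. Means are panel-subtype averages.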

NSCLC = test: Antitumor activity against human NSCLC cells after 48 hrs by SRB assay; type: functional; details: for GI50 / LC50 / TGI: Homo sapiens, NSCLC, 48 h; for TGI: read-out: pTGI (converted); procedure, shortened: as §1
[2] = Antitumor activity against human CNS cancer cells after 48 hrs by SRB assay; type: functional, Cancer cell lines; details: for TGI: read-out: pTGI (converted); procedure, shortened: as §1
[3] = Antitumor activity against human Breast cancer cells after 48 hrs by SRB assay; type: functional, Cancer cell lines; details: for GI50 / LC50 / TGI: Homo sapiens, Cancer cell lines, 48 h; for TGI: read-out: pTGI (converted); procedure, shortened: as §1
Melanoma cell = test: Antitumor activity against human Melanoma cells after 48 hrs by SRB assay; type: functional; details: for CC50: read-out: pLC50 (the source's name) (converted); for TGI: read-out: pTGI (converted); procedure, shortened: as §1
[4] = Antitumor activity against human prostate cancer cells after 48 hrs by SRB assay; type: functional, Cancer cell lines; details: for GI50 / TGI / LC50: Homo sapiens, Cancer cell lines, 48 h; for TGI: read-out: pTGI (converted); procedure, shortened: as §1
[5] = Antitumor activity against human ovarian cancer cells after 48 hrs by SRB assay; type: functional, Cancer cell lines; details: for GI50 / LC50 (concentration killing 50% of cells) / TGI: Homo sapiens, Cancer cell lines, 48 h; for TGI: read-out: pTGI (converted); procedure, shortened: as §1
Leukemia cell = test: Antitumor activity against human Leukemia cells after 48 hrs by SRB assay; type: functional; details: for GI50 / TGI / LC50 (concentration killing 50% of cells): Homo sapiens, Leukemia cell, 48 h; for TGI: read-out: pTGI (converted); procedure, shortened: as §1
[6] = Antitumor activity against human Colon cancer cells after 48 hrs by SRB assay; type: functional, Cancer cell lines; details: for GI50 / LC50 (50% lethal concentration) / TGI: Homo sapiens, Cancer cell lines, 48 h; for TGI: read-out: pTGI (converted); procedure, shortened: as §1
[7] = Homo sapiens, Cancer cell lines, 48 h
[8] = Homo sapiens, Cancer cell lines, 48 h, read-out: pGI50 (converted)
[9] = Homo sapiens, Melanoma cell, 48 h, read-out: pGI50 (converted)
[10] = Homo sapiens, Melanoma cell, 48 h

| SMILES | GI [1] [µM] | GI50 [1] [µM] | GI (NSCLC) [µM] | GI50 (NSCLC) [µM] | TGI (NSCLC) [µM] | GI50 [2] [µM] | GI50 [2, 8] [µM] | GI [3] [µM] | GI50 [3] [µM] | GI50 (Melanoma cell) [µM] | GI50 (Melanoma cell; [9]) [µM] | TGI (Melanoma cell; [10]) [µM] | GI [4] [µM] | GI50 [4] [µM] | GI [5] [µM] | GI50 [5] [µM] | GI (Leukemia cell) [µM] | GI50 (Leukemia cell) [µM] | GI [6] [µM] | GI50 [6] [µM] | further results |
| --- | --- | --- | --- | --- | --- | --- | --- | --- | --- | --- | --- | --- | --- | --- | --- | --- | --- | --- | --- | --- | --- |
| Cc1ccc(-c2nc3sc(C)cn3c2/C=C2/C(=O)Nc3ccc(Cl)cc32)cc1 | 12.59 | 12.6 | 13.49 | 13.5 | 37.2 | 6.61 | 6.61 | 12.59 | 12.6 | 14.79 | 14.8 | 31.6 | 22.39 | 22.4 | 14.45 | 14.5 | 22.91 | 22.9 | 18.62 | 18.6 | LC50 (concentration killing 50% of cells) [1]: 64.6 µM; TGI [1]: 32.4 µM; LC50 (NSCLC): 69.2 µM; LC50 [2, 7]: 55 µM; TGI [2, 7]: 20.4 µM; LC50 [3]: 75.9 µM; TGI [3]: 38.9 µM; CC50 (Melanoma cell; [10]): 66.1 µM; TGI [4]: 55 µM; LC50 (concentration killing 50% of cells) [5]: 74.1 µM; TGI [5]: 34.7 µM; TGI (Leukemia cell): 72.4 µM; LC50 (50% lethal concentration) [6]: 79.4 µM; TGI [6]: 43.7 µM |
| COc1ccc2c(c1)/C(=C\c1c(-c3ccc(C)cc3)nc3sc(C)cn13)C(=O)N2 | 13.18 | 13.2 | 14.45 | 14.5 | 77.6 | 14.45 | 14.5 | 12.88 | 12.9 | 16.22 | 16.2 | 55 | 4.68 | 4.68 | 18.2 | 18.2 | 4.07 | 4.07 | 12.88 | 12.9 | TGI [1]: 67.6 µM; TGI [5]: 97.7 µM; TGI (Leukemia cell): 51.3 µM; TGI [6]: 66.1 µM |
| Cc1cn2c(/C=C3/C(=O)N(C)c4ccc(Cl)cc43)c(C)nc2s1 | 6.03 | 6.03 | 7.94 | 7.94 | 41.7 | 3.16 | 3.16 | 6.76 | 6.76 | 5.5 | 5.5 | 63.1 | 1 | 1 | 3.8 | 3.8 | 1.45 | 1.45 | 2.69 | 2.69 | TGI [1]: 61.7 µM; LC50 [2, 7]: 79.4 µM; TGI [2, 7]: 28.8 µM; TGI [3]: 33.1 µM; TGI [4]: 4.37 µM; TGI [5]: 44.7 µM; TGI (Leukemia cell): 11.7 µM; LC50 (50% lethal concentration) [6]: 83.2 µM; TGI [6]: 38 µM |
| Cc1cn2c(/C=C3/C(=O)Nc4ccc(O)cc43)c(-c3ccc(Cl)cc3)nc2s1 | 15.14 | 15.1 | 16.6 | 16.6 | 55 | 13.18 | 13.2 | 15.85 | 15.8 | 15.14 | 15.1 | 57.5 | 15.14 | 15.1 | 13.8 | 13.8 | 12.59 | 12.6 | 24.55 | 24.5 | LC50 (concentration killing 50% of cells) [1]: 87.1 µM; TGI [1]: 50.1 µM; LC50 (NSCLC): 91.2 µM; LC50 [2, 7]: 81.3 µM; TGI [2, 7]: 35.5 µM; LC50 [3]: 95.5 µM; TGI [3]: 56.2 µM; CC50 (Melanoma cell; [10]): 89.1 µM; LC50 [4]: 79.4 µM; TGI [4]: 50.1 µM; LC50 (concentration killing 50% of cells) [5]: 89.1 µM; TGI [5]: 44.7 µM; LC50 (concentration killing 50% of cells) (Leukemia cell): 95.5 µM; TGI (Leukemia cell): 38.9 µM; TGI [6]: 75.9 µM |
| Cc1cn2c(/C=C3/C(=O)Nc4ccccc43)c(-c3ccc(Cl)cc3)nc2s1 | 3.31 | 3.31 | 8.13 | 8.13 | 17.8 | 6.76 | 6.76 | 6.46 | 6.46 | 9.55 | 9.55 | 19.1 | 9.77 | 9.77 | 10 | 10 | 18.2 | 18.2 | 10.23 | 10.2 | LC50 (concentration killing 50% of cells) [1]: 33.1 µM; TGI [1]: 18.6 µM; LC50 (NSCLC): 38 µM; LC50 [2, 7]: 30.2 µM; TGI [2, 7]: 15.1 µM; LC50 [3]: 35.5 µM; TGI [3]: 17.8 µM; CC50 (Melanoma cell; [10]): 32.4 µM; LC50 [4]: 28.8 µM; TGI [4]: 17 µM; LC50 (concentration killing 50% of cells) [5]: 39.8 µM; TGI [5]: 20.4 µM; TGI (Leukemia cell): 44.7 µM; LC50 (50% lethal concentration) [6]: 38.9 µM; TGI [6]: 21.4 µM |
| Cc1nn2c(/C=C3/C(=O)Nc4ccc(Cl)cc43)c(C)nc2s1 | 56.23 | 56.2 | 53.7 | 53.7 | 89.1 | 29.51 | 29.5 | 28.18 | 28.2 | 41.69 | 41.7 | 97.7 | 43.65 | 43.7 | 52.48 | 52.5 | 14.13 | 14.1 | 14.13 | 14.1 | TGI [2, 7]: 97.7 µM; TGI [3]: 83.2 µM; TGI (Leukemia cell): 81.3 µM |
| COc1ccc2c(c1)/C(=C\c1c(-c3cc(OC)ccc3OC)nc3sc(C)cn13)C(=O)N2C | 30.9 | 30.9 | 28.84 | 28.8 | 89.1 | 23.99 | 24 | 28.84 | 28.8 | 25.12 | 25.1 | 56.2 | 30.9 | 30.9 | 25.7 | 25.7 | 15.85 | 15.8 | 33.11 | 33.1 | TGI [1]: 97.7 µM; TGI [2, 7]: 74.1 µM; TGI [3]: 95.5 µM; TGI [4]: 97.7 µM; TGI [5]: 91.2 µM; TGI (Leukemia cell): 63.1 µM; TGI [6]: 81.3 µM |
| Cc1nn2c(/C=C3/C(=O)Nc4ccccc43)c(C)nc2s1 | 61.66 | 61.7 | 38.9 | 38.9 | – | 48.98 | 49 | 22.91 | 22.9 | 45.71 | 45.7 | – | 47.86 | 47.9 | 50.12 | 50.1 | 16.22 | 16.2 | 9.33 | 9.33 | – |
| Cc1cn2c(/C=C3/C(=O)N(C)c4ccc(O)cc43)c(C)nc2s1 | 13.18 | 13.2 | 12.88 | 12.9 | 67.6 | 4.57 | 4.57 | 4.57 | 4.57 | 7.41 | 7.41 | 63.1 | 12.59 | 12.6 | 9.12 | 9.12 | 3.39 | 3.39 | 3.89 | 3.89 | TGI [1]: 85.1 µM; TGI [2, 7]: 37.2 µM; TGI [3]: 38 µM; TGI [5]: 52.5 µM; TGI (Leukemia cell): 27.5 µM; TGI [6]: 56.2 µM |
| COc1ccc(OC)c(-c2nc3sccn3c2/C=C2/C(=O)N(C)c3ccccc32)c1 | 27.54 | 27.5 | 26.92 | 26.9 | 74.1 | 21.38 | 21.4 | 15.85 | 15.8 | 19.5 | 19.5 | 47.9 | 25.12 | 25.1 | 29.51 | 29.5 | 7.41 | 7.41 | 23.44 | 23.4 | TGI [1]: 72.4 µM; LC50 [2, 7]: 97.7 µM; TGI [2, 7]: 57.5 µM; TGI [3]: 53.7 µM; CC50 (Melanoma cell; [10]): 87.1 µM; TGI [4]: 91.2 µM; TGI [5]: 81.3 µM; LC50 (concentration killing 50% of cells) (Leukemia cell): 97.7 µM; TGI (Leukemia cell): 44.7 µM; LC50 (50% lethal concentration) [6]: 95.5 µM; TGI [6]: 67.6 µM |
| Cc1cn2c(/C=C3/C(=O)Nc4ccc(F)cc43)c(C)nc2s1 | 11.48 | 11.5 | 8.13 | 8.13 | 42.7 | 6.03 | 6.03 | 4.47 | 4.47 | 6.31 | 6.31 | 35.5 | 9.55 | 9.55 | 7.24 | 7.24 | 4.57 | 4.57 | 2.4 | 2.4 | TGI [1]: 40.7 µM; TGI [2, 7]: 33.1 µM; TGI [3]: 23.4 µM; TGI [4]: 40.7 µM; TGI [5]: 44.7 µM; TGI (Leukemia cell): 23.4 µM; TGI [6]: 40.7 µM |
